Results: ChEMBL document CHEMBL1149538, “A high-throughput assay for O-GlcNAc transferase detects primary sequence preferences in peptide substrates” (Bioorg Med Chem Lett, 2007)
Where a SMILES comes first, the peptide text is derived from it.

How the values were obtained:
Conditions in all cases: BL21-DE3
[1] = biological target: T1, UDP-N-acetylglucosamine--peptide N-acetylglucosaminyltransferase 110 kDa subunit (Homo sapiens) (UniProt O15294); experiment: Binding affinity to human OGT expressed in Escherichia coli […] cells assessed as alpha-FLAG-HRP activity relative to alpha-A-crystallin peptide by azido-ELISA
T1 sequence (whole entry): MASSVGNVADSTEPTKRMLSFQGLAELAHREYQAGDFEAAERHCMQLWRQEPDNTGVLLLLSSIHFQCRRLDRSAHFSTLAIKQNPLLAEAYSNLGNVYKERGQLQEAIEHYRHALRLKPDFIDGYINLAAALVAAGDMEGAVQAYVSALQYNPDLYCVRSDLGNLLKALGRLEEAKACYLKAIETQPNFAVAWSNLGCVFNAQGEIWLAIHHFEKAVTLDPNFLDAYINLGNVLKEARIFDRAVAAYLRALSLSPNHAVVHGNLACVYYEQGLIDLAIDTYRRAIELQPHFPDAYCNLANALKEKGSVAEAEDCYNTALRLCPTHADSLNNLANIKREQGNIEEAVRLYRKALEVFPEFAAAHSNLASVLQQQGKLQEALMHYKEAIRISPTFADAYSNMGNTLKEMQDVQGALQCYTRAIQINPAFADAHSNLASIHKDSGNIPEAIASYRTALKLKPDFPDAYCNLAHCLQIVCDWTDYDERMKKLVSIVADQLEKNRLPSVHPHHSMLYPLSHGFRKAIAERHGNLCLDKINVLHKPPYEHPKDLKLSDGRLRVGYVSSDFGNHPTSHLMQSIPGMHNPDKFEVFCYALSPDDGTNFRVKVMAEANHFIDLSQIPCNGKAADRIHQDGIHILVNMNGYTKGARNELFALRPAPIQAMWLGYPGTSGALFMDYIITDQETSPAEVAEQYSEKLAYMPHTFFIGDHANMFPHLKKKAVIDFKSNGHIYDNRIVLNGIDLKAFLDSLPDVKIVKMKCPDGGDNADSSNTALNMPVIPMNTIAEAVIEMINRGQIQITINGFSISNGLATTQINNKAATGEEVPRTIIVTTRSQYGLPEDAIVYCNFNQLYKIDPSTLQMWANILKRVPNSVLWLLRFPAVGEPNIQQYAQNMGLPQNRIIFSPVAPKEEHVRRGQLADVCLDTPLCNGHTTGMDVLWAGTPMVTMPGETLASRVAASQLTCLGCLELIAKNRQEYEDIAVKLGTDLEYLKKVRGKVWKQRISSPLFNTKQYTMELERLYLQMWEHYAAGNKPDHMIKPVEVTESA
Outline: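 Biotinylated peptides are reacted at saturating levels with Ni-column-purified human OGT from E. coli BL21(DE3), plus UDP-GlcNAz 62.5 μM, MgCl2 12.5 μM and β-mercaptoethanol 1 mM, for 4 h at 37 °C. Reactions are stopped with pH 4.5 sodium acetate and captured on NeutrAvidin. Product is tagged with phosphine-FLAG, detected by anti-FLAG-HRP/TMB at A450, normalized to the parent peptide after Ala-peptide background subtraction. Data are from 3 experiments, each in triplicate.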

[2] = substrate: CC[C@H](C)[C@H](NC(=O)[C@H](C)N)C(=O)N1CCC[C@H]1C(=O)N[C@H](C(=O)N[C@@H](CO)C(=O)N[C@@H](CCCNC(=N)N)C(=O)N[C@@H](C)C(=O)N[C@@H](CCC(=O)O)C(=O)N[C@@H](CCCCN)C(=O)O)C(C)C; experiment: (§1) Binding affinity to human OGT expressed in Escherichia coli […] cells by azido-ELISA
Outline: (§2)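 Km is derived from the azido-ELISA using Ni-purified human OGT expressed in E. coli BL21(DE3), with UDP-GlcNAz as donor, MgCl2 and β-mercaptoethanol, incubated at 37 °C. Biotinylated peptide product is captured on NeutrAvidin, Staudinger-tagged with phosphine-FLAG (0.2 mM, 2 h, 37 °C), and quantified by anti-FLAG-HRP with TMB at 450 nm.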

[3] = substrate: CC[C@H](C)[C@H](NC(=O)[C@H](C)N)C(=O)N1CCC[C@H]1C(=O)N[C@H](C(=O)N[C@@H](CO)C(=O)N[C@@H](CCCNC(=N)N)C(=O)N1CCC[C@H]1C(=O)N[C@@H](CCC(=O)O)C(=O)N[C@@H](CCCCN)C(=O)O)C(C)C; experiment: as §1; outline: as §2
[4] = substrate: CC[C@H](C)[C@H](NC(=O)[C@H](C)N)C(=O)N1CCC[C@H]1C(=O)N[C@H](C(=O)N[C@@H](CO)C(=O)N[C@@H](CCCNC(=N)N)C(=O)N[C@@H](CCC(=O)O)C(=O)N[C@@H](CCC(=O)O)C(=O)N[C@@H](CCCCN)C(=O)O)C(C)C; experiment: as §1; outline: as §2

Question: With `CC(C)[C@H](NC(=O)[C@@H]1CCCN1C(=O)[C@H](C)NC(=O)[C@H](C)N)C(=O)N[C@@H](CO)C(=O)N[C@@H](CCCNC(=N)N)C(=O)N[C@@H](CCC(=O)O)C(=O)N[C@@H](CCC(=O)O)C(=O)N[C@@H](CCCCN)C(=O)O` (H-AAPVSREEK-OH) as the molecule, how does the Activity [1] read?
Answer: 0.4

Question: For `CC[C@H](C)[C@H](NC(=O)[C@H](CO)NC(=O)[C@@H](NC(=O)[C@@H]1CCCN1C(=O)[C@@H](NC(=O)[C@H](C)N)[C@@H](C)CC)C(C)C)C(=O)N[C@@H](CCC(=O)O)C(=O)N[C@@H](CCC(=O)O)C(=O)N[C@@H](CCCCN)C(=O)O` (H-AIPVSIEEK-OH), which Activity [1] is on record?
Answer: 0.1

B1: UDP-N-acetylglucosamine--peptide N-acetylglucosaminyltransferase 110 kDa subunit (Homo sapiens), O15294 (protein)
chain: T1 sequence (whole entry)
Question: B1 was tested. Which Km [2] did it give?
Answer: 0.5 µM

Question: And the Km [3]?
Answer: 0.8 µM

Question: What about the Km [4] of the same molecule?
Answer: 8.7 µM
